Key:
[1] = molecular target: T1, Indoleamine 2,3-dioxygenase 1 (Homo sapiens, UniProt P14902); test: Inhibition of IDO1 (unknown origin) at 100 uM using L-tryptophan as substrate by spectrophotometric method relative to control
Target sequence in this assay (P14902 whole entry, looked up): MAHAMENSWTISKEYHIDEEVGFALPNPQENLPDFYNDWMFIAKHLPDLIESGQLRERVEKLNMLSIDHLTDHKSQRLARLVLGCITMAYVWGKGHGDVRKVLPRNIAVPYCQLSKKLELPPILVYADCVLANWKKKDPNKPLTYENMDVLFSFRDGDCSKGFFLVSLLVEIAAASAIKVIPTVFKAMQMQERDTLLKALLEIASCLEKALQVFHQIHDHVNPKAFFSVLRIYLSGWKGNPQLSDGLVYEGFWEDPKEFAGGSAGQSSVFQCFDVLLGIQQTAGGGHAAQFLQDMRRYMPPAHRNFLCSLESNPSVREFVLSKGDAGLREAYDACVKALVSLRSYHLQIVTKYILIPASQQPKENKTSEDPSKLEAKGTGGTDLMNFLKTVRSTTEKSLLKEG

[2] = molecular target: T2, Indoleamine 2,3-dioxygenase 2 (Homo sapiens) (UniProt Q6ZQW0); test: Inhibition of IDO2 (unknown origin) at 100 uM using L-tryptophan as substrate by spectrophotometric method relative to control
T2 sequence (whole entry): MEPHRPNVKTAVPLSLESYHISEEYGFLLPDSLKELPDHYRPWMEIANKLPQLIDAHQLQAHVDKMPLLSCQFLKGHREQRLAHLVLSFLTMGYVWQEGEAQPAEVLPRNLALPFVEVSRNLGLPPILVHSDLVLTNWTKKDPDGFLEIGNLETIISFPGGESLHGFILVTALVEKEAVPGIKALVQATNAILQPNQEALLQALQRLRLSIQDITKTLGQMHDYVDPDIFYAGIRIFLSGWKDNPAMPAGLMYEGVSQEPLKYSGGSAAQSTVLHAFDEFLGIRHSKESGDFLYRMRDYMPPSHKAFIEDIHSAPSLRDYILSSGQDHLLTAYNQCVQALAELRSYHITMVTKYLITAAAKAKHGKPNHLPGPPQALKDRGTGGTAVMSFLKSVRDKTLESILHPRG

[3] = molecular target: T1, Indoleamine 2,3-dioxygenase 1; test: Inhibition of IDO1 in human HeLa cells using L-tryptophan as substrate after 20 hrs; assay type: cell-based
How it was run: (§1)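 HeLa cells (endogenous human IDO1) were induced with 100 ng/mL IFNγ for 24 h at 100 μM Trp. T-REx cells carried tet-regulated human TDO (2 ng/mL doxycycline, 24 h, 100 μM Trp) or mouse IDO2 (doxycycline plus 8 mM 5-aminolevulinic acid, 20 μM hemin, 4 mM Trp, 48 h). After induction, compound serial dilutions were added in medium with final Trp 100 μM (IDO1/TDO) or 2 mM (IDO2) for 20 h at 37 °C. Read-out was TCA fixation, 65 °C hydrolysis, then p-dimethylaminobenzaldehyde colour.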
Target sequence in this assay (P14902 whole entry): as the sequence (P14902 whole entry, looked up) above

[4] = Cytotoxicity against human HeLa cells assessed as cell viability up to 100 uM relative to control; assay type: cell-based; details: read-out: Activity
[5] = molecular target: T1, Indoleamine 2,3-dioxygenase 1; test: Inhibition of IDO1 (unknown origin) using L-tryptophan as substrate by spectrophotometric method
Target sequence in this assay (P14902 whole entry): as the sequence (P14902 whole entry, looked up) above

[6] = molecular target: T3, Indoleamine 2,3-dioxygenase 2 (Mus musculus, UniProt Q8R0V5); test: Inhibition of mouse IDO2 expressed in human T-REx cells using L-tryptophan as substrate after 20 hrs; assay type: cell-based; how it was run: as §1
T3 sequence (Q8R0V5 whole entry): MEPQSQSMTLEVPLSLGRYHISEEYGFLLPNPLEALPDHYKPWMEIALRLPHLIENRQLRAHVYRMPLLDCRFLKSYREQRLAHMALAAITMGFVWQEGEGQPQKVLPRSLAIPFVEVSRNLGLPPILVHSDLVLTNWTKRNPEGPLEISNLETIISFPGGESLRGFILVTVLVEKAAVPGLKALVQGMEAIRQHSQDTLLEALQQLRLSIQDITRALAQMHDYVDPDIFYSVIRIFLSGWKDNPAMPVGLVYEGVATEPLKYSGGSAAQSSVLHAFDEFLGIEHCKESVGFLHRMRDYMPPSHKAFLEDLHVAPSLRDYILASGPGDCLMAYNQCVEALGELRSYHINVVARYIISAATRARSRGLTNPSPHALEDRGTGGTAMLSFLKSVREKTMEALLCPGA

[7] = molecular target: T4, Tryptophan 2,3-dioxygenase (Homo sapiens, UniProt P48775); test: Inhibition of human TDO expressed in human T-REx cells using L-tryptophan as substrate after 20 hrs; assay type: cell-based; how it was run: as §1
Target sequence in this assay (P48775 whole entry): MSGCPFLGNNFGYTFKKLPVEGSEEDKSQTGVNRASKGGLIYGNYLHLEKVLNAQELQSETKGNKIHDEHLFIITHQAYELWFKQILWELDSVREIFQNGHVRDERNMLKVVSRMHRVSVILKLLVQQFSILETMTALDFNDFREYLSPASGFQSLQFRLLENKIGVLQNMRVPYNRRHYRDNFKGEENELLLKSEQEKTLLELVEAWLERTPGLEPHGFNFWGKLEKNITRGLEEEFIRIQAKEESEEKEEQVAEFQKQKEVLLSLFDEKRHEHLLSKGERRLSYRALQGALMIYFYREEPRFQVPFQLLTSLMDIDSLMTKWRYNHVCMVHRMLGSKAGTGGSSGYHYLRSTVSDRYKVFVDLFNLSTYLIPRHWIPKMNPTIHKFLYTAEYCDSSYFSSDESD

[8] = Selectivity ratio of IC50 for inhibition of mouse IDO2 expressed in human T-REx cells to IC50 for inhibition of IDO1 in human HeLa cells; assay type: cell-based; how it was run: as §1
[9] = molecular target: T4, Tryptophan 2,3-dioxygenase; test: Inhibition of TDO (unknown origin) at 100 uM using L-tryptophan as substrate by spectrophotometric method relative to control
Target sequence in this assay (P48775 whole entry, looked up): as the sequence (P48775 whole entry) above

[10] = species on record: Homo sapiens; test: Selectivity ratio of IC50 for inhibition of mouse IDO2 expressed in human T-REx cells to IC50 for inhibition of human TDO expressed in human T-REx cells; assay type: cell-based; how it was run: as §1
[11] = species on record: Homo sapiens; test: Selectivity ratio of IC50 for inhibition of human TDO expressed in human T-REx cells to IC50 for inhibition of IDO1 in human HeLa cells; assay type: cell-based; how it was run: as §1
[12] = molecular target: T1, Indoleamine 2,3-dioxygenase 1; test: Inhibition of IDO1 (unknown origin) at 200 uM using L-tryptophan as substrate by spectrophotometric method relative to control
Target sequence in this assay (P14902 whole entry, looked up): as the sequence (P14902 whole entry, looked up) above

[13] = molecular target: T4, Tryptophan 2,3-dioxygenase; test: Inhibition of TDO (unknown origin) at 200 uM using L-tryptophan as substrate by spectrophotometric method relative to control
Target sequence in this assay (P48775 whole entry, looked up): as the sequence (P48775 whole entry) above

[14] = molecular target: T2, Indoleamine 2,3-dioxygenase 2 (Homo sapiens); test: Inhibition of IDO2 (unknown origin) at 200 uM using L-tryptophan as substrate by spectrophotometric method relative to control
[15] = molecular target: T4, Tryptophan 2,3-dioxygenase; test: Inhibition of TDO (unknown origin) using L-tryptophan as substrate by spectrophotometric method
Target sequence in this assay (P48775 whole entry): as above

Structure (SMILES)	inhibition [1] [%]	inhibition [2] [%]	IC50 ([3]; hela) [nM]	viability [4] [%]	IC50 [5] [µM]	IC50 [6] [µM]	IC50 [7] [µM]	Ratio IC50 [8]	inhibition [9] [%]	Ratio IC50 [10]	IC50 [3] [nM]	Ratio IC50 [11]	inhibition [12] [%]	inhibition [13] [%]	inhibition [14] [%]	IC50 [15] [µM]
COc1ccccc1C(ON)c1ccccc1 (stereo not drawn)	> 95	80	1110	≥ 80	23	16.5	48.8									
NOC(c1ccccc1)c1ccsc1 (stereo not drawn)	83	76.5		≥ 80		49.9	4.41	10	93.3	10	3360					
O=C1CC(c2c[nH]c3ccc(F)cc23)C(=O)N1 (stereo not drawn) [PF-06840003]				≥ 80		327	378									
NOC(c1ccccc1)c1cccc(Br)c1 (stereo not drawn)	> 95	77.6		60	1	11.8	7.15		92.6		590					
NOC(c1ccccc1)c1ccccc1Br (stereo not drawn)	> 95	81		≥ 80	17	12.3	22.5	5 to 10	90.4		1460	5 to 10				
NOC(c1ccccc1)C1CCCCC1 (stereo not drawn)	76	88.6		≥ 80		40.2	2770		43.6		21000					
NOC(c1ccccc1)c1cc(C(F)(F)F)cc(C(F)(F)F)c1 (stereo not drawn)				60		14.5	77.4				3350		56	50.8	53.3	
NS(=O)(=O)NCCNc1nonc1C(=NO)Nc1ccc(F)c(Br)c1 [EPACADOSTAT]				≥ 80		18.9	25.2									
NOC(c1ccc(F)cc1)c1ccc(F)cc1	> 95	73.6		≥ 80	9	12.1	5.15		> 95		1680					9
NOC(c1ccc(Cl)cc1)c1ccc(Cl)cc1	> 95	69.3		≥ 80	3	12.5	4.53		> 95		1090					2
NOC(c1ccccc1)c1ccc(F)cc1F (stereo not drawn)	> 95	46		60	7	18.9	6.37		90.3		1210					
NOC(c1ccccc1)c1ccc(Cl)cc1 (stereo not drawn)	> 95	74.3		≥ 80	5	27.8	23.7		> 95		7150					5
NOC(CCc1cccc(Cl)c1)c1ccccc1 (stereo not drawn)	> 95	78.1		≥ 80	7	20.5	58.7		93.1		6740					
NOC(c1ccccc1)c1ccccc1F (stereo not drawn)	> 95	77.8		≥ 80	12	30.5	3.92	10	87.2	10	1260					
NOC(c1ccccc1)c1cccc(Cl)c1Cl (stereo not drawn)	> 95	72.4		≥ 80	8	8.95	4.54		> 95		1870					9
NOC(c1ccccc1)c1cc(F)cc(F)c1 (stereo not drawn)	> 95	83		≥ 80	4	8.75	3.48		92.6		357					
NOC(c1ccccc1)c1cccc(C(F)(F)F)c1 (stereo not drawn)	18		1730	≥ 80		24.7	13.6		> 95							12
NOC(c1ccccc1)c1cccc(C(F)(F)F)c1F (stereo not drawn)	> 95	81.1		≥ 80	6	16.8	5.62		93.2		933					
NOC(c1ccccc1)c1cc(C(F)(F)F)ccc1F (stereo not drawn)	> 95	73.8		≥ 80	8	8.94	9.02		73.4		1090					
NOC(c1ccccc1)c1cccc(F)c1 (stereo not drawn)	> 95	82		≥ 80	5	9.99	6.21		> 95		939					6
NOC(c1ccccc1)c1ccc(O)cc1 (stereo not drawn)				≥ 80		12.6	29.8				2890		18.3	48.7	72.3	
